A short description of data set [1]: Pharmacokinetics, plasma LC-MS/MS, non-compartmental analysis. It is filed as in vivo, human. The settings on record: AUC0–24 on Days 1 and 18/21 of Cycle 1, 600 mg/day dose. The method, boiled down: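 Oral daily dosing at 50–1,200 mg/day. On Cycle 1 Days 1 and 18/21, blood was drawn pre-dose and at 0.5, 1, 2, 4, 6, 8 and 24 h, with further trough days. Parent drug and a metabolite in plasma were measured by validated LC-MS/MS (LLOQ 1.0 ng/mL). Non-compartmental analysis was used. Dose proportionality was fitted as ln(Cmax or AUC0–24) = α + β ln(dose). T1/2,acc came from the accumulation ratio; steady state was judged from troughs.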

Data set [2] deals with hormone receptor-positive breast cancer. The note with it: cited from earlier work.

Like-named read-outs stand apart in the source and are kept apart here.

Regarding `CNC(=O)c1cc2cnc(Nc3ccc(N4CCNCC4)cn3)nc2n1C1CCCC1` [LEQ803], in data set [1], the “metabolite exposure relative to parent drug” value is listed as “approximately 10%”.

For the compound `CC(=O)c1c(C)c2cnc(Nc3ccc(N4CCNCC4)cn3)nc2n(C2CCCC2)c1=O` [palbociclib], the median progression-free survival result in data set [2] (in combination with fulvestrant) and in data set [2] (in combination with letrozole) was “improved median progression-free survival” in each case.

Values taken from article PMC5621377 (Clinical cancer research : an official journal of the …, 2016).
